Assay [1] is described as follows: Antitumor activity against mouse Ridgeway osteogenic sarcoma cells allografted in mouse at 0.2 to 0.3 mg/kg/day, ip. Conditions: route intraperitoneal. It counts as functional. In a few lines:
(§1)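 Ridgeway osteogenic sarcoma and Gardner lymphosarcoma in mice, with sulfate salts given ip daily on days 1-9. Tumor growth inhibition versus controls scored in bands: +++ = 75-100%, ++ = 50-75%, ± = under 25%.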

The nature of assay [2]: Antitumor activity against mouse Gardner lymphosarcoma cell allografted in mouse at 0.2 to 0.3 mg/kg/day, ip. It counts as functional. Conditions: route intraperitoneal. In a few lines:
as §1

Each structure is given as a SMILES string.

As to `CC[C@]1(O)C[C@H]2CN(CCc3c([nH]c4ccccc34)[C@@](C(=O)OC)(c3cc4c(cc3OC)N(C)[C@H]3[C@@](O)(C(=O)NN)[C@H](O)[C@]5(CC)C=CCN6CC[C@]43[C@@H]65)C2)C1`, the TGI in assay [1] and in assay [2] was 75% in each case.

Source of the values: ChEMBL document CHEMBL3272325, “Structure-activity relationships of dimeric Catharanthus alkaloids. 1. Deacetylvinblastine amide (vindesine) sulfate” (J Med Chem, 1978).
